According to ChEMBL document CHEMBL1129272, “Identification of the first retinoid X, receptor homodimer antagonist” (J Med Chem, 1996):

Key:
[1] = target: T1, Retinoic acid receptor gamma (Homo sapiens, UniProt P13631); assay: Transcriptional activation of Retinoic acid receptor RAR gamma
T1 sequence (P13631 whole entry): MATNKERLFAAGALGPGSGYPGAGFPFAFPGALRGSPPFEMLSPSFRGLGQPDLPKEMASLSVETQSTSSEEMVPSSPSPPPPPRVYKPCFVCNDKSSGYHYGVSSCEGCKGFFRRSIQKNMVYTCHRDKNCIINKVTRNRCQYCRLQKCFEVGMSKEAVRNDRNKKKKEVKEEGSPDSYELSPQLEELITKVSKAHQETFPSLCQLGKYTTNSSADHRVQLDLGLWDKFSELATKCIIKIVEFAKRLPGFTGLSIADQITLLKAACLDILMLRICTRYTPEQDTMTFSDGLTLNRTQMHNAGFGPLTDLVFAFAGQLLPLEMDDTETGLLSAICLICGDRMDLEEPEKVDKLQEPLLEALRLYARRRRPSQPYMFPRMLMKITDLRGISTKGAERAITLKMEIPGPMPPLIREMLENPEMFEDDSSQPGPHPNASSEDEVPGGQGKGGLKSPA
Method in brief: (§1)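 CV-1 cells were transiently cotransfected with the receptor expression vector, a ΔMTV-TREp-Luc reporter and an RSV-β-Gal internal control, then incubated with compound (log dilutions, 1 x 10^-12 to 1 x 10^-5 M). Luciferase was normalized by β-galactosidase. Response is % of the all-trans-RA maximum, giving EC50. Three experiments, triplicates at each concentration.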

[2] = target: T2, Retinoic acid receptor RXR-beta (Homo sapiens, UniProt P28702); assay: Inhibition of [3H]-Targretin binding to Retinoid X receptor RXR beta
T2 sequence (P28702 whole entry): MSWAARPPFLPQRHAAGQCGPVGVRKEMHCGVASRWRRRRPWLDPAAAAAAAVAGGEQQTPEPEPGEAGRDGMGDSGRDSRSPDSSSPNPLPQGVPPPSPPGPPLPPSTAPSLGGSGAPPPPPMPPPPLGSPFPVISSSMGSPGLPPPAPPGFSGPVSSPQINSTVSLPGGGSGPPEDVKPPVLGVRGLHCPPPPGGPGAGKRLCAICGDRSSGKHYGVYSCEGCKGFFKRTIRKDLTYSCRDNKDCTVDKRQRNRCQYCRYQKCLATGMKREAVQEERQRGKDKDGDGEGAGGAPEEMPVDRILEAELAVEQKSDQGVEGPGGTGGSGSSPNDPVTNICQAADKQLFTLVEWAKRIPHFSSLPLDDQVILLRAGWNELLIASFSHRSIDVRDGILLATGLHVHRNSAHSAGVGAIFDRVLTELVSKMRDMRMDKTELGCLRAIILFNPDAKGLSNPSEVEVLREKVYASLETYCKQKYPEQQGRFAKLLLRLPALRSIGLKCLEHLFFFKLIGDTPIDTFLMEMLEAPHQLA
Method in brief: (§2)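 Recombinant receptors were expressed in a baculovirus system. Test ligands competed with [3H]Targretin (LGD1069) for binding. Ki values were derived by the Cheng–Prusoff method.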

[3] = target: T3, Retinoic acid receptor beta (Homo sapiens, UniProt P10826); assay: Inhibition of [3H]ATRA binding to Retinoic acid receptor RAR beta
T3 sequence (P10826 whole entry): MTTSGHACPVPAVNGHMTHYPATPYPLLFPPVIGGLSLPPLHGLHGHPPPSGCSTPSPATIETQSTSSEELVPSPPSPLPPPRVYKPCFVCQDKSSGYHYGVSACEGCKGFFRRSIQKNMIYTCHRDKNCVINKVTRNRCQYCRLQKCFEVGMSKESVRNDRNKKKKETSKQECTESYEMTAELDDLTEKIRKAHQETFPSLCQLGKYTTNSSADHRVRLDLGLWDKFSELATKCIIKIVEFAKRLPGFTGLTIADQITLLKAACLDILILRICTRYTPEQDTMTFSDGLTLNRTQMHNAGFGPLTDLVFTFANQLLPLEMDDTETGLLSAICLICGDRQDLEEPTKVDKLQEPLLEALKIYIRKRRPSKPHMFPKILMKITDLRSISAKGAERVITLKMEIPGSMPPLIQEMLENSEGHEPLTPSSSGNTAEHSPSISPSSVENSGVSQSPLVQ
Method in brief: (§3)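 Receptors expressed recombinantly in a baculovirus system. Binding was measured by competition against 5 nM [3H]-all-trans-RA. Ki was calculated by the Cheng–Prusoff method.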

[4] = target: T4, Retinoic acid receptor alpha (Homo sapiens, UniProt P10276); assay: Inhibition of [3H]ATRA binding to Retinoic acid receptor RAR alpha; method in brief: as §3
T4 sequence (P10276 whole entry): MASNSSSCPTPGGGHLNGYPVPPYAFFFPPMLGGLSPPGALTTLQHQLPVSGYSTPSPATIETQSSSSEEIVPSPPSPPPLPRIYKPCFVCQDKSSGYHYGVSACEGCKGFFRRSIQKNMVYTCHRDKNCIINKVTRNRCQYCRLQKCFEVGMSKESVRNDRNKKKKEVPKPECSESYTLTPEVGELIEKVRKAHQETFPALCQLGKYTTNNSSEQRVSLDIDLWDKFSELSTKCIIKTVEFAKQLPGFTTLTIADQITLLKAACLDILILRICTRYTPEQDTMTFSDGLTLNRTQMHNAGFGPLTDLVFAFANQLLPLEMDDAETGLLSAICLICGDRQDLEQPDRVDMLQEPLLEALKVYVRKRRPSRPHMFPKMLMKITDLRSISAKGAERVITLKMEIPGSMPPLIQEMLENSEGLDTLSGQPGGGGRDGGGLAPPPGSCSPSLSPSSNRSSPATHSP

[5] = target: T1, Retinoic acid receptor gamma; assay: Inhibition of [3H]ATRA binding to Retinoic acid receptor RAR gamma; method in brief: as §3
[6] = target: T5, Retinoic acid receptor RXR-gamma (Homo sapiens, UniProt P48443); assay: Transcriptional activation of Retinoid X receptor RXR gamma
T5 sequence (P48443 whole entry): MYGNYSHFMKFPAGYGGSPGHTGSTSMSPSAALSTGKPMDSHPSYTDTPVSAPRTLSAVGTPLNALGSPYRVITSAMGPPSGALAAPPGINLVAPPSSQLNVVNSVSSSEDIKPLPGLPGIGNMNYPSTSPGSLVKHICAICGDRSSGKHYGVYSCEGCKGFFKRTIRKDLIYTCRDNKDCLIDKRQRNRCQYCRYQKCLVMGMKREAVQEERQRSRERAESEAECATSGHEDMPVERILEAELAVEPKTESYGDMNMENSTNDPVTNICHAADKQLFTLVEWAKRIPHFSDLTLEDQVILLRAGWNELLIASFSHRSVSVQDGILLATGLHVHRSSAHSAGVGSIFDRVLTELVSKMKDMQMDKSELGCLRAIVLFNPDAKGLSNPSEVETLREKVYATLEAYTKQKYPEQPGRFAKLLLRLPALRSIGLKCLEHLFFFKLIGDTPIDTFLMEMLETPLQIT
Method in brief: (§4)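 In transiently cotransfected CV-1 cells, the receptor vector was paired with a reporter (RXRβ: CPRE-tk-Luc; RXRγ: CRBPII-tk-Luc) plus an RSV-β-Gal internal control. Compound was tested at 1 x 10^-12 to 1 x 10^-5 M in log dilutions. Luciferase was corrected by β-galactosidase and expressed as % of the 9-cis-RA maximum to give EC50. Three experiments, triplicate points.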

[7] = target: T5, Retinoic acid receptor RXR-gamma; assay: Inhibition of [3H]targretin binding to Retinoid X receptor RXR gamma; method in brief: as §2
[8] = target: T2, Retinoic acid receptor RXR-beta; assay: Transcriptional activation of Retinoid X receptor RXR beta; method in brief: as §4
[9] = target: T3, Retinoic acid receptor beta; assay: Transcriptional activation of Retinoic acid receptor RAR beta; method in brief: as §1
[10] = target: T6, Retinoic acid receptor RXR-alpha (Homo sapiens, UniProt P19793); assay: Transcriptional ativation of Retinoid X receptor RXR alpha
T6 sequence (P19793 whole entry): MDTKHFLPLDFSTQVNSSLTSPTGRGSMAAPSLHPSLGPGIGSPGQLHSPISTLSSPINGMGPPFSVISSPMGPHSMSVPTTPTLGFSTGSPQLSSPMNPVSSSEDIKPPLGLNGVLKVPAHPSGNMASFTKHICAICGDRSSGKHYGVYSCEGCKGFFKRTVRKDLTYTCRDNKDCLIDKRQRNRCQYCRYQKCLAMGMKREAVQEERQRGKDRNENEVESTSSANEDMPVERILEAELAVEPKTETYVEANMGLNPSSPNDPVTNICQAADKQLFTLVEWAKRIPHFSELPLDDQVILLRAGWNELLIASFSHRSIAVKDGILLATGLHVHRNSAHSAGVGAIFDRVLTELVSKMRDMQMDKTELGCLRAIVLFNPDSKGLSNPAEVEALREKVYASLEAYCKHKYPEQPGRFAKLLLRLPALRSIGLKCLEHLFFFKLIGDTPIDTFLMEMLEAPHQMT

[11] = target: T6, Retinoic acid receptor RXR-alpha; assay: Inhibition of [3H]targretin binding to Retinoid X receptor RXR alpha
[12] = target: T4, Retinoic acid receptor alpha; assay: Transcriptional activation of Retinoic acid receptor RAR alpha; method in brief: as §1

EC50 [1] [nM]	Ki [2] [nM]	Ki [3] [nM]	Ki [4] [nM]	Ki [5] [nM]	EC50 [6] [nM]	Ki [7] [nM]	EC50 [8] [nM]	EC50 [9] [nM]	EC50 [10] [nM]	Ki [11] [nM]	EC50 [12] [nM]	SMILES
192	9	2590	1790	6090	–	–	–	–	–	–	–	CCCOc1cc2c(cc1\C(C)=C/C=C/C(C)=C/C(=O)O)C(C)(C)CCC2(C)C
121	12	3120	2580	4210	7	17	9	31	8	4	–	CCOc1cc2c(cc1\C(C)=C/C=C/C(C)=C/C(=O)O)C(C)(C)CCC2(C)C
17	2	400	306	437	9	4	8	8	5	2	40	COc1cc2c(cc1\C(C)=C/C=C/C(C)=C/C(=O)O)C(C)(C)CCC2(C)C
